How the values were obtained:
ASPC1 [1] = experiment: Induction of apoptosis in human Aspc-1 cells assessed as late apoptotic cells at 2.5 uM after 72 hrs by Annexin V-FITC/propidium iodide staining-based flow cytometry (reference value: 0%); assay type: functional
Procedure, shortened: (§1)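 AsPC-1 cells (3 to 5×10^5 per well) were treated with DMSO solvent control or compound for 72 h in medium with 5% FBS. Cells were then stained with Annexin V-FITC and propidium iodide and analysed by flow cytometry. One representative experiment shown.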

ASPC1 [2] = experiment: Induction of apoptosis in human Aspc-1 cells assessed as late apoptotic cells at 5 uM after 72 hrs by Annexin V-FITC/propidium iodide staining-based flow cytometry (reference value: 0%); assay type: functional; procedure, shortened: as §1
ASPC1 [3] = experiment: Cell cycle arrest in human Aspc-1 cells assessed as accumulation at S phase at 2.5 uM after 72 hrs by propidium iodide staining-based flow cytometry (reference value: 59.70%); assay type: functional
[4] = tested on: Epidermal growth factor receptor (Homo sapiens), P00533 [T790M]; experiment: Inhibition of recombinant GST-tagged human EGFR cytoplasmic domain (668 to 1210 residues) T790M mutant expressed in baculovirus expression system at 100 nM relative to control
Procedure, shortened: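 Part of a small kinase-panel profile run by an outsourced biochemical profiling service. The test compound was given at a single concentration of 100 nM, and activity was reported as percent inhibition rate.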

ASPC1 [5] = experiment: Antiproliferative activity against human Aspc-1 cells assessed as cell viability at 4 uM after 72 hrs by MTT assay (reference value: 97%); assay type: functional; details: ASPC1, 72 h, read-out: Activity
ASPC1 [6] = experiment: Antiproliferative activity against human Aspc-1 cells assessed as cell viability at 8 uM after 72 hrs by MTT assay (reference value: 97%); assay type: functional; details: ASPC1, 72 h, read-out: Activity
BXPC-3 = experiment: Antiproliferative activity against human BxPC3 cells assessed as cell viability at 4 uM after 24 hrs by MTT assay (reference value: 100%); assay type: functional; details: BXPC-3, 24 h, read-out: Activity
PANC-1 (human) [7] = experiment: Antiproliferative activity against human PANC-1 cells assessed as cell viability at 8 uM after 72 hrs by MTT assay (reference value: 97%); details: PANC-1, 72 h
PANC-1 (human) [8] = experiment: Antiproliferative activity against human PANC-1 cells assessed as cell viability at 8 uM after 48 hrs by MTT assay (reference value: 98.8%); details: PANC-1, 48 h

Sequence of Epidermal growth factor receptor (Homo sapiens), P00533 [T790M] (P00533 whole entry T790M, the tested form may be a part): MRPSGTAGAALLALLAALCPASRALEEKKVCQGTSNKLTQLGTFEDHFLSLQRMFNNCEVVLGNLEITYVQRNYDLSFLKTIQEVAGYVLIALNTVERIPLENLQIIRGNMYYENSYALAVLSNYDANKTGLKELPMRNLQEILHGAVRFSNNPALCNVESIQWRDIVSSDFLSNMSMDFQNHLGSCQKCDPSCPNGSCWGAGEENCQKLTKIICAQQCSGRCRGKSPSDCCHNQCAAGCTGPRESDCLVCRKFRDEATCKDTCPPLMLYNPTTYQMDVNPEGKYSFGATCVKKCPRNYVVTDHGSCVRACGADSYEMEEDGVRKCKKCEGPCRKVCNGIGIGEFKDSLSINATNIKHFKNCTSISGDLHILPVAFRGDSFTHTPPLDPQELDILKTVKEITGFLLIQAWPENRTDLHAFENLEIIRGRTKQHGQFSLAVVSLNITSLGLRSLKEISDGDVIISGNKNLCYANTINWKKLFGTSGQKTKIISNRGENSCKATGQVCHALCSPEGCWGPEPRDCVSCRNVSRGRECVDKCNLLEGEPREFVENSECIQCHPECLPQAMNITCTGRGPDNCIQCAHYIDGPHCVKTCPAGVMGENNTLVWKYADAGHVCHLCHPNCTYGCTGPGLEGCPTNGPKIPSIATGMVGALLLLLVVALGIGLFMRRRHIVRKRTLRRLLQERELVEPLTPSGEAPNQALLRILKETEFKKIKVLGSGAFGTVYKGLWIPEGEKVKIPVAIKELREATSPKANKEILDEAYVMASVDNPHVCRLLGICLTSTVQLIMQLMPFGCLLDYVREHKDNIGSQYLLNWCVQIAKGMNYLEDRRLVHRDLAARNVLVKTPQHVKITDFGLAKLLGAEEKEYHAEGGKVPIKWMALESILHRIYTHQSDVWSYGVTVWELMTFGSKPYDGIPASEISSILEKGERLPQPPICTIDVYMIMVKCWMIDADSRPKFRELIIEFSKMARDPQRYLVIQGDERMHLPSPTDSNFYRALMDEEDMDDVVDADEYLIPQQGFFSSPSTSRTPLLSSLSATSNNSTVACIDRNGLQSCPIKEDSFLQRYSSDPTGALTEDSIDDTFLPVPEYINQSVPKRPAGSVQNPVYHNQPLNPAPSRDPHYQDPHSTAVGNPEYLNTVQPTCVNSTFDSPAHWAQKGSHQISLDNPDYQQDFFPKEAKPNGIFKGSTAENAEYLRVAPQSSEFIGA

Which Activity (ASPC1 [1]) does the source give for `CCOP(=O)(CCCOc1ccc(Nc2ncc([N+](=O)[O-])c(Nc3ccccc3C(=O)NC)n2)cc1)N1CCOCC1` (centres undefined) here?
The Activity was 20.7%.

What about the Activity (ASPC1 [2]) of the same compound?
The Activity was 40.3%.

What about the Activity (ASPC1 [3]) of the same compound?
The Activity was 28%.

What about the inhibition [4] of the same compound?
The inhibition was 45%.

And the viability at 4 µM (ASPC1 [5])?
Its viability at 4 µM is 40.8%.

What about the viability at 8 µM (ASPC1 [6]) of the same compound?
Its viability at 8 µM is 16.8%.

And the viability at 4 µM (BXPC-3)?
The viability at 4 µM was 88.5%.

And the viability at 8 µM (PANC-1 (human) [7])?
Its viability at 8 µM is 18.1%.

And the viability at 8 µM (PANC-1 (human) [8])?
The viability at 8 µM was 29.5%.

From ChEMBL document CHEMBL4177662, “Phosphamide-containing diphenylpyrimidine analogues (PA-DPPYs) as potent focal adhesion kinase (FAK) inhibitors with enhanced activity against pancreatic cancer cell lines” (Bioorg Med Chem, 2017)
